{"source": "ChEMBL document CHEMBL3045020", "about": "“Insect antifeedant activity of flavones and chromones against Spodoptera litura” (2003)"}
{"system": "Spodoptera litura", "assay": "Antifeedant activity against Spodoptera litura F. by choice leaf disk assay", "type": "functional", "method_in_brief": "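Antifeedant value calculated from the rate of leaf consumption. A straight line was fitted to the bioassay points to obtain the ED50.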", "units": {"ED50": "umol/cm2"}}
{"molecule": "COc1ccc2oc(-c3ccccc3)cc(=O)c2c1", "note": "[6-METHOXYFLAVONE]", "ED50": 0.15}
{"molecule": "O=c1cc(-c2ccc(O)cc2)oc2cc(O)cc(O)c12", "note": "[APIGENIN]", "ED50": ">10"}
{"molecule": "COc1ccc2c(=O)ccoc2c1", "note": "[7-METHOXYCHROMONE]", "ED50": 0.096}
{"molecule": "O=c1cc(-c2ccccc2)oc2cc(O)cc(O)c12", "note": "[CHRYSIN]", "ED50": 2.5}
{"molecule": "COc1cc(OC)c2c(=O)cc(C)oc2c1", "ED50": ">10"}
{"molecule": "O=c1ccoc2ccccc12", "note": "[CHROMONE]", "ED50": 0.168}
{"molecule": "COc1ccc2c(=O)cc(-c3ccccc3)oc2c1", "note": "[7-METHOXYFLAVONE]", "ED50": 0.059}
{"molecule": "Cc1ccc2oc(-c3ccccc3)cc(=O)c2c1", "note": "[6-METHYLFLAVONE]", "ED50": 0.035}
{"molecule": "O=c1cc(-c2ccccc2)oc2c(O)c(O)cc(O)c12", "note": "[NORWOGONIN]", "ED50": 1.52}
{"molecule": "COc1ccc(-c2cc(=O)c3c(OC)c(OC)c(OC)c(OC)c3o2)cc1OC", "note": "[NOBILETIN]", "ED50": 5.6}
{"molecule": "O=c1cc(-c2ccccc2)oc2ccc(O)cc12", "note": "[6-HYDROXYFLAVONE]", "ED50": ">10"}
{"molecule": "COc1cc2oc(C)cc(=O)c2c(OC)c1OC", "ED50": 0.41}
{"molecule": "COc1c(O)cc(O)c2c(=O)cc(-c3ccccc3)oc12", "note": "[WOGONIN]", "ED50": 2}
{"molecule": "O=c1cc(-c2ccccc2)oc2cc(O)c(O)c(O)c12", "note": "[BAICALEIN]", "ED50": 0.96}
{"molecule": "O=c1cc(-c2ccccc2)oc2cc(O)ccc12", "note": "[7-HYDROXYFLAVONE]", "ED50": ">10"}
{"molecule": "COc1cc(O)c2c(=O)cc(-c3ccccc3)oc2c1O", "note": "[ISOWOGONIN]", "ED50": ">10"}
{"molecule": "Cc1ccc2c(=O)cc(C)oc2c1", "note": "[2,7-DIMETHYLCHROMONE]", "ED50": 0.102}
{"molecule": "COc1ccc(-c2cc(=O)c3c(OC)c(OC)c(OC)c(OC)c3o2)cc1", "note": "[TANGERETIN]", "ED50": 0.28}
{"molecule": "O=c1cc(-c2ccc(O)c(O)c2)oc2cc(O)cc(O)c12", "note": "[LUTEOLIN]", "ED50": ">10"}
{"molecule": "COc1ccc2c(=O)cc(C)oc2c1", "ED50": ">10"}
{"molecule": "O=c1cc(-c2ccccc2)oc2ccccc12", "note": "[FLAVONE]", "ED50": 0.11}
{"molecule": "COc1c(O)cc2oc(-c3ccccc3)cc(=O)c2c1O", "note": "[OROXYLIN A]", "ED50": ">10"}
{"molecule": "COc1cc2oc(-c3ccccc3)cc(=O)c2c(O)c1OC", "note": "[MOSLOFLAVONE]", "ED50": ">10"}
{"molecule": "COc1ccc(-c2oc3c(OC)c(OC)c(OC)c(O)c3c(=O)c2OC)cc1", "note": "[5-HYDROXYAURANETIN]", "ED50": 0.11}
